Measurements of several laboratories.
Compare with care: the assays were run in different laboratories.
Target: Serine/threonine-protein kinase PLK4 (PLK4, Homo sapiens, UniProt O00444)
One construct used (O00444 1-970): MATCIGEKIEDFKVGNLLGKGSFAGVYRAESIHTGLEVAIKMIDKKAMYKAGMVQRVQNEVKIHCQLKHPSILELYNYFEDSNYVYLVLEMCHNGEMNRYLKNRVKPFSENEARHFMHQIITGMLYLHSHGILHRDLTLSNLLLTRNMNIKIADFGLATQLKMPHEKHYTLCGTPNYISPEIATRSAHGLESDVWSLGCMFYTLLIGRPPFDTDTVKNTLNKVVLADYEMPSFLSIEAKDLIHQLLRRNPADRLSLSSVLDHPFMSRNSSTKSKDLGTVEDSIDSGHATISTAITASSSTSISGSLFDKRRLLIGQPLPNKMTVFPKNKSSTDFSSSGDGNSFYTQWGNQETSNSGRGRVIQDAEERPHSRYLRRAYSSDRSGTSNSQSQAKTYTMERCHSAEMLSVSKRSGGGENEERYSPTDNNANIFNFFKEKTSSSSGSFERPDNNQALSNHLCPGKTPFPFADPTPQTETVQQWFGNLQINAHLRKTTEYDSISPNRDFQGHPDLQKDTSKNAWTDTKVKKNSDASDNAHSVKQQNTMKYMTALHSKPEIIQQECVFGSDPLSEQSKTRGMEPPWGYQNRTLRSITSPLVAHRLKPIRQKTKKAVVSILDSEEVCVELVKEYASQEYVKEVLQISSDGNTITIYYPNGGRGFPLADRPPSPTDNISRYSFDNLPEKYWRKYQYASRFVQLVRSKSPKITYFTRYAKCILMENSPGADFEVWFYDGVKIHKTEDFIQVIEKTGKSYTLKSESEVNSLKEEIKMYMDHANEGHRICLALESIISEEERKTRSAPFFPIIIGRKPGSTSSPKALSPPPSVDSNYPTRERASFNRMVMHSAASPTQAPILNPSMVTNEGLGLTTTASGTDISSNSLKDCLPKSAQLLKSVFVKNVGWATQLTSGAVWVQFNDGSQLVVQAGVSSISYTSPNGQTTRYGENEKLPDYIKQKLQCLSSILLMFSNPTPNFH

| Compound | effect on | technique | concentration | remaining binding [%] |
| --- | --- | --- | --- | --- |
| COc1ccnn2ncc(-c3ccnc(N(C)C)n3)c12 | binding | – | 1 µM | 69 |
| N#Cc1ccccc1CSc1nnc2c(n1)[nH]c1ccccc12 | binding | competition with immobilised ligand | 10 µM | 100 |
| N[C@@H]1CCN(c2nccc(-c3cnn4ncccc34)n2)C1 | binding | – | 1 µM | 100 |
| O=C(c1ccc(Nc2ncc(Cl)c(-c3cc4ccccc4s3)n2)cc1)N1CCC(N2CCCC2)CC1 | binding | competition with immobilised ligand | 1 µM | 39 |
| C[C@@H]1CN(c2ccc3ncc(-c4ccc5[nH]nc(C6CC6)c5c4)n3n2)C[C@H](C)O1 | binding | competition with immobilised ligand | 50 nM | 88 |
| CN(CCCC(F)(F)F)c1nccc(-c2cnn3ncccc23)n1 | binding | – | 1 µM | 100 |
| CNC(=O)c1ccc(Nc2ncc(C(F)(F)F)c(NCc3nccnc3N(C)S(C)(=O)=O)n2)cc1 | cell-free assay | competition with immobilised ligand | 0.1 µM | 79 |
| O=C(c1ccc(Nc2ncc(Cl)c(-c3ccc(Cl)s3)n2)cc1)N1CCC(N2CCCC2)CC1 | binding | competition with immobilised ligand | 1 µM | 9.2 |
| c1cncc(-c2cccc(Nc3nccc(NC4CCCCC4)n3)c2)c1 | binding | competition with immobilised ligand | 10 µM | 34 |
| O=C(N1CCS(=O)(=O)CC1)N1C[C@H](c2ccc(OC(F)(F)F)cc2)C[C@H](c2nc(C3CC3)no2)C1 | cell-free assay | competition with immobilised ligand | 1 µM | 100 |
| O=C(Nc1c[nH]nc1C(=O)NC1CCNCC1)c1cc(F)cc(F)c1 | binding | competition with immobilised ligand | 1 µM | 97 |
| CCC(=O)N[C@H]1CC[C@@H](C(=O)N(C)c2ccc(-c3nc4ccccc4o3)cc2)C1 | cell-free assay | competition with immobilised ligand | 1 µM | 78 |
| COc1cnc(Nc2cccc(S(N)(=O)=O)c2)nc1N1CCN(c2ccccc2)C(=O)C1 | binding | competition with immobilised ligand | 1 µM | 96 |
| Cc1c[nH]c2nccc(Oc3c(F)cc(Nc4cc(Cl)nc(N)n4)cc3F)c12 | cell-free assay | competition with immobilised ligand | 0.1 µM | 82 |
| C[C@H]1CCN(c2nccc(-c3cnn4ncccc34)n2)C1 | binding | – | 1 µM | 99 |
| CC(=O)c1c(NS(C)(=O)=O)c2cc(-c3ccc(Cl)cc3)c(-c3ccc(Cl)cc3Cl)nc2n(C)c1=O | cell-free assay | competition with immobilised ligand | 1 µM | 100 |
| CC(C)(C)c1ccc(-c2nc(CBr)nn2-c2cccc(O)c2)cc1 | cell-free assay | competition with immobilised ligand | 10 µM | 88 |
